Values after ≈ are worked out from the molar mass of the structure shown.
Assays:
[1] = target: T1, Long-chain-fatty-acid--AMP ligase FadD28 (Mycobacterium tuberculosis, UniProt P9WQ59); assay: Inhibition of Mycobacterium tuberculosis H37Rv His-tagged FAAL28 expressed in Escherichia coli; conditions: read-out: Ki(app)
T1 sequence (P9WQ59 whole entry): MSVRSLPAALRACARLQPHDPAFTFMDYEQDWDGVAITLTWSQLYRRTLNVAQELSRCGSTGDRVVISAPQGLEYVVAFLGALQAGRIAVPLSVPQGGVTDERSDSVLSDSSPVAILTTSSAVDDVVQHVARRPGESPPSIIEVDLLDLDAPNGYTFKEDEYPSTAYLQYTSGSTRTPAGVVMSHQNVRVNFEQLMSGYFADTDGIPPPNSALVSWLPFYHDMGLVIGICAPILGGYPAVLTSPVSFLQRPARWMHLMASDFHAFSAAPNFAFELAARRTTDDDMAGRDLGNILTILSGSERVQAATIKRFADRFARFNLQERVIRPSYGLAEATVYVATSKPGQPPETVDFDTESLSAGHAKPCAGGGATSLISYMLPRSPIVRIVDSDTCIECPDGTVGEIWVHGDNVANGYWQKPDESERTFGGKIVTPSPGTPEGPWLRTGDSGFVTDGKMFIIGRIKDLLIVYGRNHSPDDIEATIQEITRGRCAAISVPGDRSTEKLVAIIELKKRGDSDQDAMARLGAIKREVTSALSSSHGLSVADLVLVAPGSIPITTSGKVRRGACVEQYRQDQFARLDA

[2] = target: T1, Long-chain-fatty-acid--AMP ligase FadD28; assay: Inhibition of Mycobacterium tuberculosis H37Rv FAAL28 Spectra expressed in Escherichia coli BL21(DE3) cells assessed as cleavage of MEsG by spectroscopic analysis; conditions: read-out: Ki(app)
Method in brief: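 Coupled continuous assay with pyrophosphatase (0.04 U) and nucleoside phosphorylase (0.1 U), using 0.45 μM FAAL28 and 33 μM tetradecanoic acid. Buffer was 50 mM Tris·HCl pH 8.0 with 2.5 mM ATP, 5 mM MgCl₂, 0.5 mM DTT, 150 mM hydroxylamine and 0.2 mM MesG. Apparent Ki came from a Morrison equation fit.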

[3] = target: T2, Medium/long-chain-fatty-acid--CoA/3-oxocholest-4-en-26-oate--CoA ligase (Mycobacterium tuberculosis, UniProt P9WQ51); assay: Inhibition of Mycobacterium tuberculosis H37Rv His-tagged FACL19 expressed in Escherichia coli; conditions: read-out: Ki(app)
T2 sequence (P9WQ51 whole entry): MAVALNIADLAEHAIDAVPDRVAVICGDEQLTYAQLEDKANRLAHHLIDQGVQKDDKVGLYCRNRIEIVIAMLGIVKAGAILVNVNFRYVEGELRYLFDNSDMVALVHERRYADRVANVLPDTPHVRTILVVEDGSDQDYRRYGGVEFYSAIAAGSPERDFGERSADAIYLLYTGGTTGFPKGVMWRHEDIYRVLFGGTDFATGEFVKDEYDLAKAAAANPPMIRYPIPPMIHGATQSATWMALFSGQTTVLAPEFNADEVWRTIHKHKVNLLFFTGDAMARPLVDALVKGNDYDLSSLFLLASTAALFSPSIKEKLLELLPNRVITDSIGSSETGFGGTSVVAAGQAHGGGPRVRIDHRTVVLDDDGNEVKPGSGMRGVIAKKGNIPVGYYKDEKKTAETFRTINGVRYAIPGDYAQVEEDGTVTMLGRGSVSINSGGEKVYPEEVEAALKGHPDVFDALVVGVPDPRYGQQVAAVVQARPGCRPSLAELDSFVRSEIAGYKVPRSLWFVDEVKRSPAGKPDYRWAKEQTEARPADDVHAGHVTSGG

[4] = test system: Mycobacterium tuberculosis; assay: Antimycobacterial activity against Mycobacterium tuberculosis H37Rv ATCC 27294 assessed as inhibition of bacterial growth under 7H9 medium condition after 7 to 14 days in presence of palmitate by broth microdilution method; type: functional; conditions: time 7-14 day
Method in brief: (§1)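 Mtb H37Rv ATCC 27294 by broth microdilution in GAST or 7H9 base with 5 g/L BSA fraction V, 0.8 g/L NaCl and 0.05% tyloxapol. Carbon source was 20 mM glycerol/10 mM glucose or 0.05 mM sodium palmitate. Compounds came from DMSO stocks with DMSO-only controls. Inoculum was 10⁴-10⁵ cells; growth was read at 7 and 14 days. MIC is the concentration giving >99% growth inhibition; runs were in triplicate.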

Vero = assay: Cytotoxicity against African green monkey Vero cells assessed as reduction in cell viability after 72 hrs by MTT assay; type: cell-based; conditions: Chlorocebus sabaeus
Method in brief: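 Vero cells were seeded at (2.5–5.0) × 10⁴ per well in MEM with 5% FBS and penicillin/streptomycin. Compounds were added from 20 mM DMSO stocks to a final 100 μM. Controls were 0.5% and 50% DMSO, all in triplicate. After 72 h at 37 °C in 5% CO₂, cells got 1 mg/mL MTT for 3 h. Formazan was dissolved in isopropanol and read at 570/650 nm, with viability expressed relative to DMSO control.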

[5] = test system: Mycobacterium tuberculosis; assay: Antimycobacterial activity against Mycobacterium tuberculosis H37Rv ATCC 27294 assessed as inhibition of bacterial growth under 7H9 medium condition after 7 to 14 days by broth microdilution method; type: functional; conditions: time 7-14 day; method in brief: as §1
[6] = test system: Mycobacterium tuberculosis; assay: Antimycobacterial activity against Mycobacterium tuberculosis H37Rv ATCC 27294 assessed as inhibition of bacterial growth under GAST medium condition after 7 to 14 days by broth microdilution method; type: functional; conditions: time 7-14 day; method in brief: as §1
[7] = target: T2, Medium/long-chain-fatty-acid--CoA/3-oxocholest-4-en-26-oate--CoA ligase; assay: Inhibition of Mycobacterium tuberculosis H37Rv FACL19 Spectra expressed in Escherichia coli BL21(DE3) cells assessed as cleavage of MEsG by spectroscopic analysis; conditions: read-out: Ki(app)
Method in brief: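 FACL19 (0.167 μM) with 250 μM dodecanoic acid in a coupled MesG assay with pyrophosphatase and nucleoside phosphorylase. Buffer was 50 mM Tris·HCl pH 8.0 with 2.5 mM ATP, 5 mM MgCl₂, 0.5 mM DTT and 150 mM hydroxylamine. Apparent Ki came from a Morrison tight-binding fit.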

[8] = test system: Mycobacterium tuberculosis; assay: Antimycobacterial activity against Mycobacterium tuberculosis H37Rv after 16 hrs; type: functional
[9] = Inhibition of Mycobacterium tuberculosis PKS13
[10] = test system: Mycolicibacterium smegmatis; assay: Antimycobacterial activity against Mycobacterium smegmatis; type: functional

SMILES	Ki [1] [nM]	Ki [2] [µM]	Ki [3] [µM]	MIC [4] [µM]	IC50 (Vero) [µM]	MIC [5] [µM]	MIC [6] [µM]	Ki [7] [µM]	MIC [8] [µM]	IC50 [9] [nM]	MIC [10] [µM]
CCCCCCCCCCCC(=O)NS(=O)(=O)OC[C@H]1O[C@@H](n2cnc3c(N)ncnc32)[C@H](O)[C@@H]1O	1500	6.4	4.9	50	28.7	50 (≈ 26.4 µg/mL)	0.19 (≈ 0.1 µg/mL)	67.4	100 (≈ 52.9 µg/mL)	–	–
Cc1cc2oc(=O)cc(-c3cccc(N)c3)c2c(C)c1-c1ccc(CN2CCOCC2)cc1	–	–	–	–	–	–	–	–	–	500	–
CCCCOCCOCCOCC(=O)NS(=O)(=O)OC[C@H]1O[C@@H](n2cnc3c(N)ncnc32)[C@H](O)[C@@H]1O	–	> 100	–	> 100	16	> 100	6.25 (≈ 3.43 µg/mL)	> 100	–	–	–
CCCCCCCCCCCCOP(=O)(O)OC[C@H]1O[C@@H](n2cnc3c(N)ncnc32)[C@H](O)[C@@H]1O	–	–	–	–	–	–	–	–	–	–	20 (≈ 10.3 µg/mL)
C=CCCCCCCCCC(=O)NS(=O)(=O)OC[C@H]1O[C@@H](n2cnc3c(N)ncnc32)[C@H](O)[C@@H]1O	–	> 100	–	25	11.6	25 (≈ 12.8 µg/mL)	0.39 (≈ 0.2 µg/mL)	> 100	–	–	–
Nc1ncnc2c1ncn2[C@@H]1O[C@H](COS(=O)(=O)NC(=O)CCCCCCCCCCOc2ccccc2)[C@@H](O)[C@H]1O	–	0.71	–	50	2	50 (≈ 30.3 µg/mL)	3.13 (≈ 1.9 µg/mL)	> 100	–	–	–
Nc1ncnc2c1ncn2[C@@H]1O[C@H](COS(=O)(=O)NC(=O)CCCCCCCCCCO)[C@@H](O)[C@H]1O	–	92.7	–	100	42.7	100 (≈ 53.1 µg/mL)	6.25 (≈ 3.32 µg/mL)	> 100	–	–	–
CCCCCCCCC/C=C/C(=O)NS(=O)(=O)OC[C@H]1O[C@@H](n2cnc3c(N)ncnc32)[C@H](O)[C@@H]1O	–	> 100	–	> 100	10.4	> 100	100 (≈ 52.7 µg/mL)	> 100	–	–	–
NCCCCCCCCCCCC(=O)NS(=O)(=O)OC[C@H]1O[C@@H](n2cnc3c(N)ncnc32)[C@H](O)[C@@H]1O	–	> 100	–	12.5	27.1	50 (≈ 27.2 µg/mL)	3.13 (≈ 1.7 µg/mL)	93.3	–	–	–
CCCCCC/C=C/CCCC(=O)NS(=O)(=O)OC[C@H]1O[C@@H](n2cnc3c(N)ncnc32)[C@H](O)[C@@H]1O	–	> 100	–	> 100	16.8	> 100	100 (≈ 52.7 µg/mL)	> 100	–	–	–
CCCCCCCCCOCC(=O)NS(=O)(=O)OC[C@H]1O[C@@H](n2cnc3c(N)ncnc32)[C@H](O)[C@@H]1O	–	> 100	–	25	8.7	25 (≈ 13.3 µg/mL)	0.098 (≈ 0.052 µg/mL)	> 100	–	–	–
CCCCCCCCC[C@@H]1C[C@@H]1C(=O)NS(=O)(=O)OC[C@H]1O[C@@H](n2cnc3c(N)ncnc32)[C@H](O)[C@@H]1O	–	69.8	–	> 100	6.1	> 100	50 (≈ 27 µg/mL)	> 100	–	–	–
[N-]=[N+]=NCCCCCCCCCCCC(=O)NS(=O)(=O)OC[C@H]1O[C@@H](n2cnc3c(N)ncnc32)[C@H](O)[C@@H]1O	–	28.5	–	25	5.6	12.5 (≈ 7.12 µg/mL)	0.19 (≈ 0.108 µg/mL)	> 100	–	–	–

Source: ChEMBL document CHEMBL4765357, “Development of small-molecule inhibitors of fatty acyl-AMP and fatty acyl-CoA ligases in Mycobacterium tuberculosis” (Eur J Med Chem, 2020)
